Laboratory results reported in PMC2943143 (Biochemical pharmacology, 2010).
Several values for one entry are separate records, joined by “and”; a condition that tells them apart may be missing. Equal values may be shown once. Entries after “also recorded” stand apart in the source; their conditions may differ.

Columns and labels:
human pol ε = human pol ε (Homo sapiens, UniProt Q07864); assay: Pol assay, human pol ε; format: biochemical
Outline: (§1)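 Test compound was dissolved in DMSO and sonicated 30 s. It was preincubated with enzyme (0.05 unit final) in 50 mM Tris-HCl pH 7.5, 1 mM DTT, 50% glycerol and 0.1 mM EDTA at 0 °C for 10 min. This was added to each enzyme's standard reaction mix with poly(dA)/oligo(dT)18 (A/T = 2/1) template-primer and dTTP substrate, then incubated at 37 °C for 60 min. Activity is given as % of inhibitor-free control.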

human pol η = human pol η (Homo sapiens, UniProt Q9Y253); assay: Pol assay, human pol η; format: biochemical
Sequence of human pol η (Q9Y253 whole entry): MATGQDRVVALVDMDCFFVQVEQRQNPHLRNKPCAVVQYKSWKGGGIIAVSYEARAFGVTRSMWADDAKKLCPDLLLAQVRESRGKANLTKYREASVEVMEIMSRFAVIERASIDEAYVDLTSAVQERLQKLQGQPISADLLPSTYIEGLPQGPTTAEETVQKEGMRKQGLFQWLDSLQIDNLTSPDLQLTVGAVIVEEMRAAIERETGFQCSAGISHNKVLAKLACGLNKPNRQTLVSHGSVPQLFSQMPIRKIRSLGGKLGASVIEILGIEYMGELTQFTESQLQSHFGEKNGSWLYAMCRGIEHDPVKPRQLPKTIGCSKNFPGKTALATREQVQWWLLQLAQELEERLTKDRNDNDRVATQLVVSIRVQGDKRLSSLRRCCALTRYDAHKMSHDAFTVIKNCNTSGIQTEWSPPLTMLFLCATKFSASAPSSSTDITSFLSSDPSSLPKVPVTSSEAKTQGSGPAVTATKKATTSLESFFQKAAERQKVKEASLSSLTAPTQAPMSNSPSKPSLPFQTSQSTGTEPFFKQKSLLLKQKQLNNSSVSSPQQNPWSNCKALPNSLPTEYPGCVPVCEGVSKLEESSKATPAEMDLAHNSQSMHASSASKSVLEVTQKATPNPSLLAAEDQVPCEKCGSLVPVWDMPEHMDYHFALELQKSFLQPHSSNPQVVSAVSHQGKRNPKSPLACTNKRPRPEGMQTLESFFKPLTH
Outline: as §1

del-1 pol λ (133–575) = del-1 pol λ (133–575) (Homo sapiens, UniProt Q9UGP5); assay: Pol assay, del-1 pol λ mutant; format: biochemical; conditions: dose-response, Fig. 4B
Sequence of del-1 pol λ (133–575) (Q9UGP5 133-575): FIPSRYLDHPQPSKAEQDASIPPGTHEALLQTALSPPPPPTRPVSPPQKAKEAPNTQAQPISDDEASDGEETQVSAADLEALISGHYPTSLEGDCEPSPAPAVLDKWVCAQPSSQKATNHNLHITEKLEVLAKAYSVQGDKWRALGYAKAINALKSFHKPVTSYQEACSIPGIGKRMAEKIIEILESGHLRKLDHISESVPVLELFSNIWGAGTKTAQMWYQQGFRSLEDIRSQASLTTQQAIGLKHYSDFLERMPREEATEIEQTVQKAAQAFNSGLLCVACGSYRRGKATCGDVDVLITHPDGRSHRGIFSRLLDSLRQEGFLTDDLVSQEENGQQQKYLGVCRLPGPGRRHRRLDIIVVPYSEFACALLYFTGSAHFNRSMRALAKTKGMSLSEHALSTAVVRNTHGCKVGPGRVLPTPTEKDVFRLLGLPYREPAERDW
Outline: as §1

cauliflower pol α = assay: Pol assay, cauliflower pol α; format: biochemical; conditions: supplemental Fig. S1A
Outline: as §1

[1] = target: Klenow fragment of E. coli pol I (Escherichia coli, UniProt P00582); assay: Pol assay, Klenow fragment of E. coli pol I; format: biochemical; conditions: supplemental Fig. S1A
Outline: as §1

T4 pol = T4 pol (Enterobacteria phage T4, UniProt P04415); assay: Pol assay, T4 pol; format: biochemical; conditions: supplemental Fig. S1A
Sequence of T4 pol (P04415 whole entry): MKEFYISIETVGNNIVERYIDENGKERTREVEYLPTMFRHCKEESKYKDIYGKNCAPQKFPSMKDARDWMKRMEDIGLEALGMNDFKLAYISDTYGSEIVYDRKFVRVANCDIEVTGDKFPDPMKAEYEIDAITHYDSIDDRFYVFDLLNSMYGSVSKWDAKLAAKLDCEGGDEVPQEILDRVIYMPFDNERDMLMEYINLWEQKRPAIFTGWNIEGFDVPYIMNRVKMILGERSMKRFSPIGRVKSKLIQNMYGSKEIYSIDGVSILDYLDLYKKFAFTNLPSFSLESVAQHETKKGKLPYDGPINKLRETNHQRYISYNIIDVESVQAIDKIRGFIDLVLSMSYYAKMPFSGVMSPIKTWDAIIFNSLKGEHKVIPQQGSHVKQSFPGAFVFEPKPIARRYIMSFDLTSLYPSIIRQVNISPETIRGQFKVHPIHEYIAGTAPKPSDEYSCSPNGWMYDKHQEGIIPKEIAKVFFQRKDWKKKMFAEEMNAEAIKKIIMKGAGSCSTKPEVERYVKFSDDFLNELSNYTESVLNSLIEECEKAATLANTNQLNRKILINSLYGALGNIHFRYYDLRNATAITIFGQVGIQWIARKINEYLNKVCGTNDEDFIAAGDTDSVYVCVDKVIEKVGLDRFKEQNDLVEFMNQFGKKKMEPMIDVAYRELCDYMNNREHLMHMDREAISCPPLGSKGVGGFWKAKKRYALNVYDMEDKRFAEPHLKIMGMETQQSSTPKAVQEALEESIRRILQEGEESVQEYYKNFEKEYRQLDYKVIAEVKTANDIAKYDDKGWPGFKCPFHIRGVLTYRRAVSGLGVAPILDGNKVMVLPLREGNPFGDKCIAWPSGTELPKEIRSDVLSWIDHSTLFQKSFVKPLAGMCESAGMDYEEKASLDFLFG
Outline: as §1

[2] = target: HIV-1 reverse transcriptase (Human immunodeficiency virus type 1 group M subtype B, UniProt P04585); assay: HIV-1 reverse transcriptase assay; format: biochemical, Human immunodeficiency virus type-1 (HIV-1); conditions: highest tested concentration 1 μM, supplemental Fig. S1B
Outline: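 Recombinant HIV-1 reverse transcriptase used poly(rA)/oligo(dT)18 (A/T = 2/1) template-primer and dTTP substrate. Enzyme (0.05 unit) was preincubated with test compound in sonicated DMSO at 0 °C for 10 min in Tris-HCl pH 7.5/DTT/glycerol/EDTA buffer. Reaction ran at 37 °C for 60 min. Activity is given as % of control.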

human topoisomerase I = human topoisomerase I (Homo sapiens, UniProt P11387); assay: DNA topoisomerase I assay; format: biochemical; conditions: highest tested concentration 1 μM, supplemental Fig. S1B
Outline: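 Topoisomerases I and II were purified from human placenta, and DNase I came from bovine pancreas. Each activity was measured in a standard assay following the supplier's specifications.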

T4 polynucleotide kinase = T4 polynucleotide kinase (Enterobacteria phage T4, UniProt P06855); assay: T4 polynucleotide kinase assay; format: biochemical; conditions: highest tested concentration 1 μM, supplemental Fig. S1B
Sequence of T4 polynucleotide kinase (P06855 whole entry): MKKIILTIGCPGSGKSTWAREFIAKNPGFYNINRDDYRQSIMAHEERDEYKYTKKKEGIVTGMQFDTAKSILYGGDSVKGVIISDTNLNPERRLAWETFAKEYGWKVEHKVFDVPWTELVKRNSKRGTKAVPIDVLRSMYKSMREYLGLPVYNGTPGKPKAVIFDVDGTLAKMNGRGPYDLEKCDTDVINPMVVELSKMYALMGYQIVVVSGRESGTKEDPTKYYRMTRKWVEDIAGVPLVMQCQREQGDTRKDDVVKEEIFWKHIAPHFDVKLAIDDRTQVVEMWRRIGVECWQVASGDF

HCV NS3 protease = conditions: read-out: IC50, HCV NS3 protease; cited from earlier work
Beta-secretase = conditions: cited from earlier work
[3] = test system: rat liver microsomal 5 α-reductase; conditions: cited from earlier work
HIV integrase = conditions: read-out: IC50, HIV integrase; cited from earlier work
human PCa PC-3 cells = conditions: i.p. injection, every other day, 25 mg/kg, nude mice; cited from earlier work

Sequence of human pol ε (Q07864 whole entry): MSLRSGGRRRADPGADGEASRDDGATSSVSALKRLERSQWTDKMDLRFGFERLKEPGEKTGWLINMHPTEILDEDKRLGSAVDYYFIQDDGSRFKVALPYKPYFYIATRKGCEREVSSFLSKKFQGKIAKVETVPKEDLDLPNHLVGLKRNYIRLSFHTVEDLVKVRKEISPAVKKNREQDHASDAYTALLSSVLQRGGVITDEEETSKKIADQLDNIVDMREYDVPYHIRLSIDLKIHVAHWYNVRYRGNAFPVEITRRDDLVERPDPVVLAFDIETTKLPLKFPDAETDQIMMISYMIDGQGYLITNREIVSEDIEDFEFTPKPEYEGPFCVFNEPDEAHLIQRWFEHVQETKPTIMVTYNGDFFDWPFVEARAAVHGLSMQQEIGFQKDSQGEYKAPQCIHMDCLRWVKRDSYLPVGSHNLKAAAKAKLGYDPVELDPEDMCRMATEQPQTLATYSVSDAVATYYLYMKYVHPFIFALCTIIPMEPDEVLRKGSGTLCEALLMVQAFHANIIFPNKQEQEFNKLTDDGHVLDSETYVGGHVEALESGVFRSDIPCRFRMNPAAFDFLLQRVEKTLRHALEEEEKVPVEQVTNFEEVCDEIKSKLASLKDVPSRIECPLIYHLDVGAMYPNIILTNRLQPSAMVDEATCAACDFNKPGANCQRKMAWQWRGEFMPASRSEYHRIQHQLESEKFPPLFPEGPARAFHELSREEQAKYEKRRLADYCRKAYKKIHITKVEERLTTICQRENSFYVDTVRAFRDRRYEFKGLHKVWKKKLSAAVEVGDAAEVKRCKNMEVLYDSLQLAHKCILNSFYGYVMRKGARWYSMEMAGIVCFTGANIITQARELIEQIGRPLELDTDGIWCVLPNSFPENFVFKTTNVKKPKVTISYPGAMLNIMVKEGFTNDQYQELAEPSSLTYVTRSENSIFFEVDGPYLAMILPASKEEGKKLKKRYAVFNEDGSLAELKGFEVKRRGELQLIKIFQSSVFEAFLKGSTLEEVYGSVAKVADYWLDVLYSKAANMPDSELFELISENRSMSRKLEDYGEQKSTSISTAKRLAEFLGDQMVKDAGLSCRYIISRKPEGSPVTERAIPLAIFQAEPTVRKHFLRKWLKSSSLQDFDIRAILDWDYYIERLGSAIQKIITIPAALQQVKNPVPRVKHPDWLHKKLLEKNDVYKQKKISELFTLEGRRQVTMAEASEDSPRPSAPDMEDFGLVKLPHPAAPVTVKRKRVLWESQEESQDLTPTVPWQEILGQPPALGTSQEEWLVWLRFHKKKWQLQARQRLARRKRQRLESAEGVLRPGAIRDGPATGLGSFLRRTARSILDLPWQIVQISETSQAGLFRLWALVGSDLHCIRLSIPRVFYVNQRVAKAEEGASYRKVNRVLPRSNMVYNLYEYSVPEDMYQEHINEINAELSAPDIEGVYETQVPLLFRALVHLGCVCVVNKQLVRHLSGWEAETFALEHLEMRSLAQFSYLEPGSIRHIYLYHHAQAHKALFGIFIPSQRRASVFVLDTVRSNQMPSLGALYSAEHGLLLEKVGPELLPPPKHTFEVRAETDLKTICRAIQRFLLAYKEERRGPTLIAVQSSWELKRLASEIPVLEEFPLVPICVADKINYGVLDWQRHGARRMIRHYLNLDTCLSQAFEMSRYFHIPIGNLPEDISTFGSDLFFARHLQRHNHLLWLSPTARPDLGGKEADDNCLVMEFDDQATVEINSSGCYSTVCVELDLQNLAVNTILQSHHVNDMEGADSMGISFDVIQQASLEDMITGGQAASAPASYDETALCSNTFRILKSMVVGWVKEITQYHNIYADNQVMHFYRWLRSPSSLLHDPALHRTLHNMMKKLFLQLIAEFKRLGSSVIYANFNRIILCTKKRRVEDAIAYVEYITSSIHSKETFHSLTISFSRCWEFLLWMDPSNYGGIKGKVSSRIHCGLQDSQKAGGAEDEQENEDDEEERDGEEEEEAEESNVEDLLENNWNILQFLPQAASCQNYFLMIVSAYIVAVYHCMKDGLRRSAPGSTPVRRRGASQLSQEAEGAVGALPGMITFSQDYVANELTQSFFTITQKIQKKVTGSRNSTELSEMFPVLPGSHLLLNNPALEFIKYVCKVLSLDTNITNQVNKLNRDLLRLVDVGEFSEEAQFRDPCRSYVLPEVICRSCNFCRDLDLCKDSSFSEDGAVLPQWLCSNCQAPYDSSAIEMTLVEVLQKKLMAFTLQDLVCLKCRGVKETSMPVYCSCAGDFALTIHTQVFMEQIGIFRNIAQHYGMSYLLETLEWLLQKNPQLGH

## O=C(OC[C@H]1O[C@@H](OC(=O)c2cc(O)c(O)c(O)c2)[C@H](OC(=O)c2cc(O)c(O)c(O)c2)[C@@H](OC(=O)c2cc(O)c(O)c(O)c2)[C@@H]1OC(=O)c1cc(O)c(O)c(O)c1)c1cc(O)c(O)c(O)c1 [PGG, 1,2,3,4,6-penta-O-galloyl-β-D-glucose]
Human pol ε; 100 and 1,000 nM PGG, Fig. 1C
  effect on pol ε activity: significantly inhibit
Human pol ε; IC50, pol ε, range stated for replicative pols (α, δ and ε) together
  IC50: < 100 nM and 13 to 66 nM
Human pol η
  IC50: 30 to 45 nM
Human pol η; 100 and 1,000 nM PGG, Fig. 1C
  effect on pol η activity: significantly inhibit
del-1 pol λ (133–575)
  inhibition of del-1 pol λ activity: dose-dependently inhibited
Cauliflower pol α
  effect on cauliflower pol α activity: not influenced
[1]
  effect on Klenow fragment of E. coli pol I activity: not influenced
T4 pol
  effect on T4 pol activity: not influenced
[2]
  effect on HIV-1 reverse transcriptase activity: did not suppress
Human topoisomerase I
  effect on human topoisomerase I activity: did not suppress
T4 polynucleotide kinase
  effect on T4 polynucleotide kinase activity: did not suppress
HCV NS3 protease
  IC50: 1600 nM
Beta-secretase
  Mode of Inhibition, Beta-secretase: Non-competitive for Rh-EVNLDAEFK-Quencher
Beta-secretase; read-out: IC50, Beta-secretase
  IC50: 3760 nM
Beta-secretase; read-out: Ki, Beta-secretase
  Ki: 5130 nM
[3]
  Mode of Inhibition, 5-alpha-Reductase, NADPH: competitive inhibitor; also recorded: Competitive for NADPH
  Mode of Inhibition, 5-alpha-Reductase, testosterone: non-competitive inhibitor; also recorded: Non-competitive for testosterone
[3]; read-out: IC50, 5-alpha-Reductase
  IC50: 7800 nM
[3]; read-out: Ki, 5-alpha-Reductase, NADPH, competitive for NADPH
  Ki: 480 nM
HIV integrase
  IC50: 13700 nM
Human PCa PC-3 cells
  growth of PC-3 cells inoculated into the tibia: positive inhibitory efficacy
